# Measured values from ChEMBL document CHEMBL4304819, “Natural product pectolinarigenin exhibits potent anti-metastatic activity in colorectal carcinoma cells in vitro and in vivo” (2019).
# The source made the active and inactive calls. The calls are words filed in the database; no cut-off is given here.
# Tests used:
# [1] = system: CT26; assay: Antiproliferative activity against mouse CT26 cells assessed as inhibition of cell viability up to 40 uM by MTT assay; type: functional, cell-based; details: TDE = time-dependent effect
# Summary of the method: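 Exponentially growing cells (2–6 × 10^3 per well) seeded in 96-well plates for 24 h, then exposed to 0, 2.5, 5, 10, 20, 40 µM for 24, 48 and 72 h. MTT (5 mg/mL stock) added 2–4 h at 37 °C; formazan dissolved in DMSO, absorbance at 570 nm. Three independent experiments.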
# [2] = system: HCT-116; assay: Inhibition of colony formation in human HCT116 cells assessed as reduction in number of colonies up to 40 uM incubated for 24 hrs supplemented with fresh medium containing compound every 3 days for 12 days by crystal violet staining-based microscopic analysis; type: functional, cell-based
# Summary of the method: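 400–800 cells per well seeded in 6-well plates; after 24 h, PEC (0–40 μM) added. Medium with or without compound replaced every three days for 12 days. Colonies washed in cold PBS, fixed in methanol, stained 15 min with 0.5% crystal violet and counted under a microscope. Mean ± SD of three experiments.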
# [3] = system: CT26; assay: Induction of apoptosis in mouse CT26 cells assessed as appearance of condensed nuclei up to 40 uM after 48 hrs by Hoechst 33258 staining-based fluorescent microscopic analysis; type: functional, cell-based
# Summary of the method: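 Cells (1–2 × 10^5 per well) plated on 18-mm coverslips in six-well plates for 24 h, treated at various concentrations for 48 h, washed with cold PBS, fixed 15 min in 4% paraformaldehyde, stained with Hoechst 33258 (5 μg/ml); condensed/fragmented nuclei scored by fluorescence microscopy (10×); stained positive cells, mean ± SD of three experiments.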
# [4] = system: CT26; assay: Induction of apoptosis in mouse CT26 cells assessed as nuclear fragmentation up to 40 uM after 48 hrs by Hoechst 33258 staining-based fluorescent microscopic analysis; type: functional, cell-based
# Summary of the method: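 CT26 cells plated at 1–2 × 10^5 per well on 18-mm coverslips in six-well plates for 24 h, then treated 48 h with PEC. Washed in cold PBS, fixed 15 min in 4% paraformaldehyde, stained with Hoechst 33258 (5 μg/ml). Nuclear morphology viewed by fluorescence microscopy (10×); positive cells counted, mean ± SD of three experiments.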
# [5] = system: CT26; assay: Induction of apoptosis in mouse CT26 cells assessed as necrotic cells at 10 uM after 48 hrs by Annexin V-FITC/propidium iodide staining-based flow cytometric analysis (reference value: 1.80 %); type: functional
# Summary of the method: (§1)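 CT26 cells seeded at 1–2 × 10^5 per well in six-well plates for 24 h, then exposed to PEC (0–40 μM) for 24 or 48 h. Cells harvested, washed twice in cold PBS, stained with Annexin V-FITC/PI and read by flow cytometry. Early apoptotic = Annexin V+ only; late apoptotic = Annexin V+/PI+. Mean ± SD of three experiments.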
# [6] = system: CT26; assay: Induction of apoptosis in mouse CT26 cells assessed as viable cells at 20 uM after 48 hrs by Annexin V-FITC/propidium iodide staining-based flow cytometric analysis (reference value: 88.9 %); type: functional; details: CT26, 48 h, read-out: Activity; summary of the method: as §1
# [7] = system: HCT-116; assay: Induction of apoptosis in human HCT116 cells assessed as viable cells at 10 uM after 48 hrs by Annexin V-FITC/propidium iodide staining-based flow cytometric analysis (reference value: 86.7 %); type: functional; details: HCT-116, 48 h, read-out: Activity
# Summary of the method: (§2)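 Cells (1–2 × 10^5 per well) seeded in six-well plates 24 h, treated at 0–40 μM for 24 h or 48 h, harvested, washed twice in cold PBS, stained with Annexin V-FITC/PI and analysed by flow cytometry; early (Annexin V only) and late (Annexin V and PI) apoptotic fractions quantified; three experiments.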
# [8] = system: HCT-116; assay: Induction of apoptosis in human HCT116 cells assessed as early apoptotic cells at 40 uM after 48 hrs by Annexin V-FITC/propidium iodide staining-based flow cytometric analysis (reference value: 1.23 %); type: functional; summary of the method: as §2
# [9] = system: HCT-116; assay: Induction of apoptosis in human HCT116 cells assessed as late apoptotic cells at 40 uM after 48 hrs by Annexin V-FITC/propidium iodide staining-based flow cytometric analysis (reference value: 3.87 %); type: functional; summary of the method: as §2
# [10] = system: HCT-116; assay: Induction of apoptosis in human HCT116 cells assessed as increase in cleaved caspase-3 expression after 48 hrs by Western blot analysis; type: functional, cell-based
# Summary of the method: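 Cells treated 48 h at 0, 10, 20 and 40 μM, washed in cold PBS, lysed in RIPA; protein equalized by Lowry assay, resolved by SDS-PAGE, transferred to PVDF, blocked 1 h at 37 °C, primary antibody overnight at 4 °C, secondary 1 h, ECL detection, densitometry. β-actin loading control.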
# [11] = system: CT26; assay: Antimetastatic activity against ip dosed mouse CT26 cells allografted in Balb/c mouse assessed as reduction in number of tumour nodules administered daily for 14 days starting from 6 days post implantation; type: functional, organism-based
# Summary of the method: (§3)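 Female BALB/c mice (6–8 weeks) injected ip with 5 × 10^5 CT26 cells; from day 6, randomized (eight per group) to ip vehicle, 25 or 50 mg/kg once daily for 14 days. Abdominal circumference and body weight every 3 days; abdominal nodules counted by eye and weighed; spleens assessed; paraffin tumour sections immunostained (Ki-67, MMP-9, p-Stat3) with DAB detection.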
# [12] = system: CT26; assay: Antimetastatic activity against mouse CT26 cells allografted in Balb/c mouse assessed as inhibition of MMP -9 protein expression in tumour tissue at 25 to 50 mg/kg, ip administered daily for 14 days starting from 6 days post implantation by immunohistochemical analysis; type: functional, organism-based; summary of the method: as §3
# [13] = target: Signal transducer and activator of transcription 3 (Mus musculus) (UniProt P42227); assay: Antitumor activity against mouse CT26 cells allografted in Balb/c mouse assessed as inhibition of STAT3 phosphorylation in tumour tissue at 25 to 50 mg/kg, ip administered daily for 14 days starting from 6 days post implantation by immunohistochemical analysis; type: organism-based; summary of the method: as §3
# Signal transducer and activator of transcription 3 (Mus musculus), sequence (P42227 whole entry): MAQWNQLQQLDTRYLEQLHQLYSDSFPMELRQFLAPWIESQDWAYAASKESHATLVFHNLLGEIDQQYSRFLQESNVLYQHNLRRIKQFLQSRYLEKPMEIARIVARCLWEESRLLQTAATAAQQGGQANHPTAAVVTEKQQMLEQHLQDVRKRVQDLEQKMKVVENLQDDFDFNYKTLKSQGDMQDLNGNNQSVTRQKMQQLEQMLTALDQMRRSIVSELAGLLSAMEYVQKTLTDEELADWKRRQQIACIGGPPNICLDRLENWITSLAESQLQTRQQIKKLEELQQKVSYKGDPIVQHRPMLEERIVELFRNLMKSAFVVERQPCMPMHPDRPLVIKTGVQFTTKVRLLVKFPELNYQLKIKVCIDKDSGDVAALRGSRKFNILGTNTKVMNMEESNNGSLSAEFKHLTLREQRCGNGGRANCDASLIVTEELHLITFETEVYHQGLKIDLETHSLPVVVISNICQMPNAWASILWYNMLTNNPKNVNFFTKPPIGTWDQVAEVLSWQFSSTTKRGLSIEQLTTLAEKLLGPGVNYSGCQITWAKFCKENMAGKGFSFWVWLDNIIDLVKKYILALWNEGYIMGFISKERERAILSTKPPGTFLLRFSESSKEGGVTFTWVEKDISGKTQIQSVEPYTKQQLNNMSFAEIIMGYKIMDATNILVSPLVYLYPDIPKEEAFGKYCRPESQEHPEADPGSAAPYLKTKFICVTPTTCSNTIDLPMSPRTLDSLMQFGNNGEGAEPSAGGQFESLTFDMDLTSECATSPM
compound,measurement,setting,value
COc1ccc(-c2cc(=O)c3c(O)c(OC)c(O)cc3o2)cc1 [PECTOLINARIGENIN],inhibition,[1],Tde
same,inhibition,[2],Active
same,Activity,[3],Active
same,Activity,[4],Active
same,Activity,[5],3.82%
same,viability at 20 µM,[6],77.5%
same,viability at 10 µM,[7],85.1%
same,Activity,[8],9.42%
same,Activity,[9],9.67%
same,Activity,[10],Dose-dependent effect
same,Activity,[11],Dose-dependent effect
same,inhibition,[12],Active
same,inhibition,[13],Active
